Source: ChEMBL document CHEMBL1156125, “Pentacycle derivatives as cannabinoid CB1 receptor ligands” (Bioorg Med Chem Lett, 2009)

Experiments:
Cannabinoid receptor 1 = Cannabinoid receptor 1 (Rattus norvegicus, UniProt P20272); assay: Displacement of [3H]CP-55940 from CB1 receptor in Sprague-Dawley rat cerebellar membrane; design: species or system Cerebellum
Summary of the method: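 Pelleted membranes were incubated with 3 nM [3H]CP55,940, 0.5% fatty-acid-free BSA and a range of ligand concentrations for 1 h at 30 °C. Bound ligand was filtered on PEI-soaked GF/B and counted by scintillation; IC50 reported.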

Cannabinoid receptor 2 = Cannabinoid receptor 2 (Homo sapiens, UniProt P34972); assay: Displacement of [3H]WIN-552122 from human CB2 receptor expressed in CHOK1 cells; type: cell-based, CHO-K1
Summary of the method: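 Membranes came from CHO K-1 cells transfected with human CB2 and were prepared in TME buffer (pH 7.4) with centrifugation at 48,000g. Competition used 3 nM [3H]WIN55,212-2 in TME with 0.5% fatty-acid-free BSA across a range of ligand concentrations, 1 h at 30 °C.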

[1] = Selectivity ratio of IC50 for human CB2 to IC50 for rat CB1
Summary of the method: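 Competitive radioligand binding in TME buffer (50 mM Tris–HCl, 1 mM EDTA, 3 mM MgCl2, pH 7.4) with 0.5% fatty-acid-free BSA, 1 h at 30 °C. rCB1 used male Sprague-Dawley rat cerebellar membranes with 3 nM [3H]CP55,940. hCB2 used membranes from CHO K-1 cells transfected with human CB2, with 3 nM [3H]WIN55,212-2. Bound ligand was filtered and counted by scintillation. Ratio = hCB2 IC50 / rCB1 IC50.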

[2] = Cmax in rat at 5 mg/kg, po after 1.3 hrs; type: ADME, organism-based; design: dose 5 mg/kg, route oral; conditions: in vivo
Rattus norvegicus = assay: Systemic clearance in rat at 5 mg/kg, po; type: ADME, organism-based; design: dose 5 mg/kg, route oral; conditions: in vivo
[3] = Elimination half life in rat at 5 mg/kg, po; type: ADME, organism-based; design: dose 5 mg/kg, route oral; conditions: in vivo, read-out: beta t1/2 (converted)
[4] = Oral bioavailability in rat at 5 mg/kg; type: ADME, organism-based; conditions: in vivo
[5] = molecular target: Cannabinoid receptor 1 (Homo sapiens) (UniProt P21554); assay: Binding affinity to human CB1 receptor expressed in CHO cells by luciferase reporter gene assay
Cannabinoid receptor 1 (Homo sapiens), sequence (P21554 whole entry, looked up): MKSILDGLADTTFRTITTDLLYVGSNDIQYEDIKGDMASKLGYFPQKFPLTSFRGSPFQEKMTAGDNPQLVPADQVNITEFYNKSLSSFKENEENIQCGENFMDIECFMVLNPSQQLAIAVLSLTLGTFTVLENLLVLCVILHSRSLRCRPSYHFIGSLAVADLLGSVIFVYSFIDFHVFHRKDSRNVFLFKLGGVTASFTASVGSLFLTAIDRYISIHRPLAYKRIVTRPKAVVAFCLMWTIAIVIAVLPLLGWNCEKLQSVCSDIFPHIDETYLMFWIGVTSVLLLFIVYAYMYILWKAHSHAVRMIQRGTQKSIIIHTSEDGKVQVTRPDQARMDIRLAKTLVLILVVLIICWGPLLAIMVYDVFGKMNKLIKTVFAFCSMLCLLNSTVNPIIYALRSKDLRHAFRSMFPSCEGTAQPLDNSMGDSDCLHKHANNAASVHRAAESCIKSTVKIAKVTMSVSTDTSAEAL

Cannabinoid receptor 2, sequence (P34972 whole entry): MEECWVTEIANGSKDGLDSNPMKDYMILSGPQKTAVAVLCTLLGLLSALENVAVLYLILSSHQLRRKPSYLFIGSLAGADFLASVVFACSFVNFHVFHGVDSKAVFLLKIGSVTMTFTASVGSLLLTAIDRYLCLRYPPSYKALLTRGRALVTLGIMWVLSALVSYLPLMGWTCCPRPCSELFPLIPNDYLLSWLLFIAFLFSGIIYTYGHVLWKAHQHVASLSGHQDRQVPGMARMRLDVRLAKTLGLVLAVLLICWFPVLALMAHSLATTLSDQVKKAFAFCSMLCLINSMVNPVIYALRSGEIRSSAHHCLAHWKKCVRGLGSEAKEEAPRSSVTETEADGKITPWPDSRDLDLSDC
Cannabinoid receptor 1, sequence (P20272 whole entry): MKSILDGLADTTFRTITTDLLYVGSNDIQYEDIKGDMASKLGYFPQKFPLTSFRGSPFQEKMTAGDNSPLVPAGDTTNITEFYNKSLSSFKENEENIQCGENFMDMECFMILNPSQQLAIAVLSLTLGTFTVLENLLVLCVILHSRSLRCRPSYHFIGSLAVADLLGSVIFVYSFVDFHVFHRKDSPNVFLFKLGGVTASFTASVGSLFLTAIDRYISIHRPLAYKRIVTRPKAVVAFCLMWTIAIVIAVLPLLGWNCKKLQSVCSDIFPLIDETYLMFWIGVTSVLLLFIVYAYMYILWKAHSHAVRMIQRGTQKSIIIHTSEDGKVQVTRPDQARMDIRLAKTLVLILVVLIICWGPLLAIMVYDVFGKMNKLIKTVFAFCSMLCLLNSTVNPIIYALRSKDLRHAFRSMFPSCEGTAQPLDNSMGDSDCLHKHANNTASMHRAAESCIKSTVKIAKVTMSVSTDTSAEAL

## Cc1nnc(-c2c(-c3nnc(C(C)(C)C)o3)nn(-c3ccc(Cl)cc3Cl)c2-c2ccc(Br)cc2)o1
Cannabinoid receptor 1
  IC50: 2.56 nM
Cannabinoid receptor 2
  IC50: 414 nM
[1]
  Ratio IC50: 162

## Cc1nnc(-c2c(-c3nnc(C(C)(C)C)o3)nn(-c3ccc(Cl)cc3Cl)c2-c2ccc(Cl)cc2)o1
Cannabinoid receptor 1
  IC50: 6.47 nM

## Cc1nnc(-c2c(-c3nnc(C4(C(F)(F)F)CC4)s3)nn(-c3ccc(Cl)cc3Cl)c2-c2ccc(Br)cc2)s1
Cannabinoid receptor 1
  IC50: 4.21 nM

## Cc1nnc(-c2c(-c3nnc(C(C)(C)C)o3)nn(-c3ccc(Cl)cc3Cl)c2-c2ccc(Br)cc2)s1
Cannabinoid receptor 1
  IC50: 3.69 nM

## Cc1nnc(-c2c(-c3nnc(C4(C(F)(F)F)CC4)s3)nn(-c3ccc(Cl)cc3Cl)c2-c2ccc(Cl)cc2)s1
Cannabinoid receptor 1
  IC50: 7.39 nM

## Cc1nnc(-c2c(-c3nnc(C4(c5ccc(Cl)cc5)CC4)s3)nn(-c3ccc(Cl)cc3Cl)c2-c2ccc(Br)cc2)o1
Cannabinoid receptor 1
  IC50: 4.44 nM

## Cc1nnc(-c2c(-c3nnc(C4(c5ccc(Cl)cc5)CC4)o3)nn(-c3ccc(Cl)cc3Cl)c2-c2ccc(Br)cc2)s1
Cannabinoid receptor 1
  IC50: 2.13 nM

## Cc1nnc(-c2c(-c3nnc(C4(C(F)(F)F)CC4)o3)nn(-c3ccc(Cl)cc3Cl)c2-c2ccc(Cl)cc2)s1
Cannabinoid receptor 1
  IC50: 4.14 nM

## Cc1nnc(-c2c(-c3nnc(C4(c5ccc(Cl)cc5)CC4)s3)nn(-c3ccc(Cl)cc3Cl)c2-c2ccc(Cl)cc2)s1
Cannabinoid receptor 1
  IC50: 3.03 nM

## Cc1nnc(-c2c(-c3nnc(C4(c5ccc(Cl)cc5)CC4)s3)nn(-c3ccc(Cl)cc3Cl)c2-c2ccc(Cl)cc2)o1
Cannabinoid receptor 1
  IC50: 3.23 nM

## Cc1nnc(-c2c(-c3nnc(C(C)(C)C)s3)nn(-c3ccc(Cl)cc3Cl)c2-c2ccc(Br)cc2)o1
Cannabinoid receptor 1
  IC50: 4.93 nM

## Cc1nnc(-c2c(-c3nnc(C(C)(C)C)s3)nn(-c3ccc(Cl)cc3Cl)c2-c2ccc(Br)cc2)s1
Cannabinoid receptor 1
  IC50: 2.56 nM
Cannabinoid receptor 2
  IC50: 427 nM
[1]
  Ratio IC50: 167

## Cc1nnc(-c2c(-c3nnc(C4(c5ccc(Cl)cc5)CC4)s3)nn(-c3ccc(Cl)cc3Cl)c2-c2ccc(Br)cc2)s1
Cannabinoid receptor 1
  IC50: 3.7 nM
Cannabinoid receptor 2
  IC50: > 10000 nM
[1]
  Ratio IC50: > 2700

## Cc1nnc(-c2c(-c3nnc(C4(c5ccc(Cl)cc5)CC4)o3)nn(-c3ccc(Cl)cc3Cl)c2-c2ccc(Br)cc2)o1
Cannabinoid receptor 1
  IC50: 4.91 nM

## Cc1nnc(-c2c(-c3nnc(C4(c5ccc(Cl)cc5)CC4)o3)nn(-c3ccc(Cl)cc3Cl)c2-c2ccc(Cl)cc2)o1
Cannabinoid receptor 1
  IC50: 3.93 nM

## Cc1nnc(-c2c(-c3nnc(C(C)(C)C)o3)nn(-c3ccc(Cl)cc3Cl)c2-c2ccc(Cl)cc2)s1
Cannabinoid receptor 1
  IC50: 2.83 nM

## Cc1nnc(-c2c(-c3nnc(C4(c5ccc(Cl)cc5)CC4)o3)nn(-c3ccc(Cl)cc3Cl)c2-c2ccc(Cl)cc2)s1
Cannabinoid receptor 1
  IC50: 10.3 nM

## Cc1nnc(-c2c(-c3nnc(C4(C(F)(F)F)CC4)o3)nn(-c3ccc(Cl)cc3Cl)c2-c2ccc(Br)cc2)s1
Cannabinoid receptor 1
  IC50: 1.72 nM
Cannabinoid receptor 2
  IC50: 245 nM
[1]
  Ratio IC50: 142
[2]
  Cmax: 30 ng/mL
Rattus norvegicus
  clearance: 12.6 mL/min/kg
[3]
  half-life: 18.4 h
[4]
  bioavailability: 7.2%
[5]
  IC50: 38.5 nM

## Cc1nnc(-c2c(-c3nnc(C4(C(F)(F)F)CC4)o3)nn(-c3ccc(Cl)cc3Cl)c2-c2ccc(Cl)cc2)o1
Cannabinoid receptor 1
  IC50: 14.7 nM

## Cc1nnc(-c2c(-c3nnc(C4(C(F)(F)F)CC4)s3)nn(-c3ccc(Cl)cc3Cl)c2-c2ccc(Br)cc2)o1
Cannabinoid receptor 1
  IC50: 4.86 nM

## Cc1nnc(-c2c(-c3nnc(C4(C(F)(F)F)CC4)o3)nn(-c3ccc(Cl)cc3Cl)c2-c2ccc(Br)cc2)o1
Cannabinoid receptor 1
  IC50: 4.7 nM

## Cc1nnc(-c2c(-c3nnc(C4(C(F)(F)F)CC4)s3)nn(-c3ccc(Cl)cc3Cl)c2-c2ccc(Cl)cc2)o1
Cannabinoid receptor 1
  IC50: 26.9 nM
